Experimental data reported in ChEMBL document CHEMBL1124060, “2-Ethynylbenzenealkanamines. A new class of calcium entry blockers” (1988).

Assays:
Type in all cases: functional
Cavia porcellus [1] = organism: Cavia porcellus; assay: Concentration needed to elicit a 75% increase beyond control in coronary flow in ''Langendorff'', guinea pig heart (in vitro)
How it was run: (§1)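 Isolated Langendorff-perfused guinea pig hearts infused with a range of drug concentrations; force (g), rate (beats/min) and coronary flow (mL/min) recorded. A linear regression of percent-control flow gives C175, the micromolar concentration raising flow to 175% of control, reported only if within the tested range. Raw data analysed by paired t tests.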

Cavia porcellus [2] = organism: Cavia porcellus; assay: Concentration needed to achieve a 75% increase in coronary blood flow in 'Langendorff', guinea pig heart (in vitro negative inotropic activity); how it was run: as §1
Cavia porcellus [3] = organism: Cavia porcellus; assay: Concentration needed to achieve a 75% increase in coronary blood flow in 'Langendorff', guinea pig heart (in vitro Negative inotropic potency); how it was run: as §1
Rattus norvegicus [4] = assay: Ability to lower blood pressure in the spontaneously hypertensive rat (SHR) at 30 mg/kg (p.o.); conditions: route oral
How it was run: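 Spontaneously hypertensive rats were given a single oral dose of the compound. The read-out was the maximum fall in blood pressure, in mmHg, after that dose. A P value for significance was reported with each value.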

Rattus norvegicus [5] = assay: Ability to lower blood pressure in the spontaneously hypertensive rat (SHR) at 3 mg/kg (p.o.); conditions: route oral
How it was run: (§2)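 Spontaneously hypertensive rats dosed orally at the stated dose; read-out is the maximum fall in blood pressure (mmHg), with significance shown as P.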

Rattus norvegicus [6] = assay: Ability to lower blood pressure in the spontaneously hypertensive rat (SHR) at 10 mg/kg (p.o.); conditions: route oral; how it was run: as §2
Oryctolagus cuniculus [7] = organism: Oryctolagus cuniculus; assay: In vitro inhibition of development of isometric tension, in response to KCl (60 uM) in rabbit aorta
How it was run: (§3)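 Test compounds at 10 μM; tension and calcium influx each expressed as % change from control, measured against KCl ([…]) or NE (10 μM) stimulus.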

Oryctolagus cuniculus [8] = organism: Oryctolagus cuniculus; assay: In vitro inhibition of development of isometric tension, in response to norepinephrine (NE, 10 uM) in rabbit aorta; how it was run: as §3
Oryctolagus cuniculus [9] = organism: Oryctolagus cuniculus; assay: Inhibition of [Ca2+] influx in response to a stimulus of KCL (60 uM); how it was run: as §3
Oryctolagus cuniculus [10] = organism: Oryctolagus cuniculus; assay: Inhibition of [Ca2+] influx in response to a stimulus of norepinephrine (NE, 10 uM); how it was run: as §3

| Structure (SMILES) | C175 (Cavia porcellus [1]) | Contractile force, % of control (Cavia porcellus [2]) | P (Ei) (Cavia porcellus [3]) | Max fall in blood pressure (Rattus norvegicus [4]) | Max fall in blood pressure (Rattus norvegicus [5]) | Max fall in blood pressure (Rattus norvegicus [6]) | Change (Oryctolagus cuniculus [7]) | Change (Oryctolagus cuniculus [8]) | Change (Oryctolagus cuniculus [9]) | Change (Oryctolagus cuniculus [10]) | Control (Cavia porcellus [2]) |
| --- | --- | --- | --- | --- | --- | --- | --- | --- | --- | --- | --- |
| COc1ccc(C#Cc2ccccc2)c(CCCN(C)C)c1 | 0.3 µM | 110% | >0.5 | 22 mmHg | – | – | – | – | – | – | – |
| COc1ccc(C#Cc2ccccc2)c(CC(C)N(C)CCc2cccc(Cl)c2)c1 (stereo not drawn) | 0.005 µM | 95% | 0.53 | – | 64 mmHg | – | – | – | – | – | – |
| COc1ccc(CCN(C)C(C)CCc2cc(F)ccc2C#Cc2ccccc2)cc1OC (stereo not drawn) | 0.34 µM | 85% | 0.45 | 50 mmHg | – | – | – | – | – | – | – |
| COc1ccc(C#Cc2ccccc2)c(CC(C)NCCc2cccc3ccccc23)c1 (stereo not drawn) | 0.083 µM | 77% | 0.003 | 48 mmHg | – | – | – | – | – | – | – |
| COc1cccc(CCNC(C)Cc2cc(OC)ccc2C#Cc2ccccc2)c1 (stereo not drawn) | 0.004 µM | 115% | 0.019 | – | – | 56 mmHg | – | – | – | – | – |
| COc1ccc(C#Cc2ccc(F)cc2)c(CC(C)N(C)CCc2ccc(OC)c(OC)c2)c1 (stereo not drawn) | 0.0013 µM | 78% | 0.003 | – | 43 mmHg | – | – | – | – | – | – |
| CCCCN(CCc1ccc(OC)c(OC)c1)C(C)Cc1cc(OC)ccc1C#Cc1ccccc1 (stereo not drawn) | >3 µM | – | – | 49 mmHg | – | – | – | – | – | – | – |
| COc1ccc(C#Cc2ccccc2)c(CC(C)N(C)CCCc2ccccc2)c1 (stereo not drawn) | 2.5 µM | 95% | >0.5 | 52 mmHg | – | – | – | – | – | – | – |
| COc1ccc(C#Cc2ccccc2)c(CC(C)N(C)CCc2cccc3ccccc23)c1 (stereo not drawn) | 0.19 µM | 61% | 0.005 | – | – | – | – | – | – | – | – |
| COc1cc(CCN(C)C(C)CCc2cc(OC)ccc2C#Cc2ccccc2)cc(OC)c1 (stereo not drawn) | 0.095 µM | 105% | 0.15 | 42 mmHg | – | – | – | – | – | – | – |
| COc1ccc(C#Cc2ccc(N(C)C)cc2)c(CC(C)N(C)CCc2ccc(OC)c(OC)c2)c1 (stereo not drawn) | 0.035 µM | 115% | 0.009 | – | 69 mmHg | – | – | – | – | – | – |
| COc1ccc(C#Cc2ccccc2)c(CC(C)NCCc2cccc(Cl)c2)c1 (stereo not drawn) | 0.03 µM | 85% | 0.007 | – | 52 mmHg | – | – | – | – | – | – |
| COc1ccc(C#Cc2ccccc2)c(CC(C)N(C)CCc2cccc(Cl)c2Cl)c1 (stereo not drawn) | 0.015 µM | 58% | 0.007 | – | 111 mmHg | – | – | – | – | – | – |
| COc1ccc(C#Cc2ccccc2)c(CCC(C)N(C)CCc2ccc(OC)c(OC)c2)c1 (stereo not drawn) | 0.025 µM | 135% | 0.055 | 40 mmHg | – | – | -71% | -47% | -42% | -34% | – |
| COc1ccc(C#Cc2ccccc2)c(CCC(C)NCCc2ccc(OC)c(OC)c2)c1 (stereo not drawn) | 0.07 µM | 123% | 0.001 | 20 mmHg | – | – | – | – | – | – | – |
| COc1cc(CCNC(C)CCc2cc(OC)ccc2C#Cc2ccccc2)cc(OC)c1 (stereo not drawn) | 2.1 µM | 87% | 0.045 | 34 mmHg | – | – | – | – | – | – | – |
| COc1ccc(C#Cc2ccccc2)c(CCN(C)C)c1 | 3 µM | – | >0.05 | 18 mmHg | – | – | – | – | – | – | 90% |
| COC(=O)C1=C(C)NC(C)=C(C(=O)OC)C1c1ccccc1[N+](=O)[O-] [NIFEDIPINE] | 0.013 µM | 85% | 0.014 | – | – | 52 mmHg | – | – | – | – | – |
